# CaV13 ICDI inh: Disruptors of the CACNA1D IQ motif to Ca2+-dependent inactivation inhibitor domain association, primary screening, Förster resonance energy transfer in intact living …; inhibition, % at 12.3 µM; HEK cells, CFP/YFP FRET ICDI-IQ, plate reader, 10 min; percent FRET-ratio fall versus neutral wells; 340,000 tested, 0.098% active;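 active = mean replicate inhibition of at least 30% and at least 1% of replicates passing that level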;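 also: 0% = median of the neutral control wells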
# Glyco luc inh: N-linked glycosylation inhibition; D54 ERlucT glycosylation luciferase reporter, 24 h; percent of 100 nM tunicamycin response; reporter increase, % at 12.5 µM; 360,000 tested, 0.23% active; AID 588692;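 active = mean luciferase reporter signal, scaled so untreated is 0 and the glycosylation-blocking control 100, at or above a set limit in every replicate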;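 also: luciferase carries N-glycosylation sites so blocking glycosylation raises the light; 0% = median of neutral control wells and 100% = median of 100 nM tunicamycin wells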
# T cruzi repl: T. cruzi replication inhibition. T. cruzi beta-gal in NIH3T3, luminescence, 90 h. inhibition, % (concentration not given with the values). 300,000 tested, 1.4% active. AID 1885;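 active = mean inhibition across valid replicates above about 55%, limit read from the data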;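 also: signal also drops with host cell toxicity which is not excluded here; 0% = plate median of DMSO wells and 100% = zero luminescence signal; higher percent means less beta-gal luminescence so fewer parasites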
#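 Read-out: Parasite load inhibition, % | Test system: Mouse NIH/3T3 fibroblasts infected with β-gal-expressing T. cruzi Tulahuen C4 | Amount: 5,000 cells/well | Medium: DMEM, 2% fetal bovine serum | Signal: GalScreen β-gal luminescence, detergent lysis, 60 min | Timing: 3 h attach, ≥90 h co-culture | Also added: Tulahuen C4 trypomastigotes, 5000/well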
# PfHsp90 set2: inhibits growth of yeast expressing Plasmodium falciparum Hsp90 | S. cerevisiae expressing PfHsp90, BacTiter-Glo ATP, 48 h; yeast lacking PDR1 and PDR3 efflux regulators | inhibition, % at 9.4 µM | AID 504621 | 310,000 tested, 0.32% active;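 active = every replicate shows inhibition above about 80%, whatever the replicate mean, limit read from the data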;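 also: 0% = DMSO neutral controls and 100% = 20 µM radicicol positive controls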
# PvdQ inh: P. aeruginosa PvdQ acylase inhibition; AID 488965; 340,000 tested, 0.063% active; inhibition, % at 10 µM; purified PvdQ acylase, fluorescence plate reader; in the data active = inhibition above about 30%, passing the limit was not always enough;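 also: 0% = vehicle neutral wells and 100% = reference inhibitor wells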
# HSF1 activator: increases HSF-1 driven luciferase reporter signal | NIH3T3-HGL HSF-1 luciferase reporter, MG132, 8 h; 100% = twice DMSO control signal | AID 504408 | 300,000 tested, 1.7% active | activation, % at 9 µM;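 active = mean replicate activation of at least 50% with a set share of replicates each reaching 50%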;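 also: 0% = median of the neutral control wells and 100% = twice that signal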
# Active calls of the source: *; ? = inconclusive; / = no result shown. This is a sample that favours compounds with a hit; in the whole collection about 3% have one here.
SMILES,CaV13 ICDI inh,Glyco luc inh,T cruzi repl,PfHsp90 set2,PvdQ inh,HSF1 activator
CCOC(=O)c1cnc(Nc2nc3ccccc3o2)nc1CSc1ncccn1,/,/,7,/,/,-17
CCC(C)(C)NC(=O)C(c1cccc(OC)c1OC)N(Cc1ccccc1)C(=O)CCC(=O)Nc1cc(C)on1 (stereo not given),-20,-1,18,43,-8,3
Cc1oc(-c2ccccc2F)nc1CN1CCC(C(=O)NC2CCCCCCC2)CC1,/,-1,10,/,8,57*
COc1ccc(NC(=S)N(Cc2ccc(C)cc2)Cc2ccccn2)cc1,-7,-1,77*,-57,-7,37
O=[N+]([O-])c1ccccc1C=NNC(=S)NN=Cc1ccccc1[N+](=O)[O-],-5,28*,/,/,-14,/
CCc1ccc2oc(-c3ccc(OC)cc3)cc(=Nc3c(C)n(C)n(-c4ccccc4)c3=O)c2c1,0,-17,64*,-29,-8,-1
COC(=O)c1c(C)[nH]c(O)c1C=Nc1ccc(Oc2ccccc2)cc1,3,-4,-28,10,7,5
Cc1ccc(-n2nc3ccc(NC(=O)C(C)C)cc3n2)cc1,-17,-13,-1,4,-3,30
O=C(NCc1ccccc1)[C@H]1CCCN1C(=O)[C@H]1CCCN1C(=O)c1ccc(F)c(C(F)(F)F)c1,-8,/,/,/,/,/
CCOC(=O)c1c(CN(C)C)n(C)c2c(O)c(N=NC(N)=O)c3ccc(Br)cc3c12,-1,28*,11,24,-12,2
CC(C)Sc1ccccc1C(=O)Nc1ccc2c(c1)n(C)c(=O)n2C,-21,34*,5,-7,-8,0
COC(=O)Cc1nnn2c1[C@H](C)[C@H](C(C)(C)C)OCC2,-4,/,/,/,/,/
CN1C(=O)[C@H]2[C@@H](c3ccc(C(F)(F)F)cc3)N[C@]3(CCCN(Cc4ccc(Cl)cc4)C3=O)[C@H]2C1=O,-6,-4,/,/,/,/
Cc1cc(N/N=C/c2ccc(O)c(C)c2O)nc(-c2ccccc2O)n1,-4,-17,59*,-55,-2,-62
Cc1c(-n2cc(C(=O)c3ccccc3O)cc(C#N)c2=O)c(=O)n(-c2ccccc2)n1C,-4,0,-1,/,-7,109*
CCn1cc([N+](=O)[O-])c(C(=O)Nc2nc(-c3ccc(C)c(C)c3)c(C)s2)n1,-6,?,-19,-4,0,61*
O=[N+]([O-])c1cc([N+](=O)[O-])c(Oc2c(F)ccc(F)c2F)cc1NN1CCCCC1,-11,0,-9,11,-6,17
CCCCc1c(-c2ccccc2OC)ncn1Cc1ccc(Cl)cc1Cl,-10,/,/,/,/,/
Cc1ccc(NC(=O)CCSc2nnc(C)o2)cc1,-2,2,-6,24,-8,-24
CCCCc1c(CCC)c(=N)c2ccccc2n1C,20,1,60*,20,-14,-12
COc1ccc(C(=O)C/C(=C\C(=O)c2ccc(C)cc2)c2ccccc2)cc1,-5,-6,64*,0,16,24
O=C1C=CC2(O[C@H](c3ccccc3)[C@@H](c3ccccc3)O2)[C@H](Sc2ccccc2O)C1,-6,-20,/,113*,-7,/
N#Cc1c(N)[nH]c2ccc(Sc3ccccc3)cc12,-7,8,/,11,-21,/
O=C1CC(N2CCN(c3nc4ccccc4s3)CC2)C(=O)N1Cc1cccs1 (stereo not given),-6,1,24,105*,-5,7
COc1ccc(Nc2nc(-c3cccc([N+](=O)[O-])c3)nc3ccccc23)cc1,-5,-2,65*,-3,12,-8
SMILES,CaV13 ICDI inh,Glyco luc inh,T cruzi repl,PfHsp90 set2,PvdQ inh,HSF1 activator
O=Cc1ccc(OCc2ccc3ccccc3c2)cc1,-21,-5,-16,7,-6,60*
CCC(=O)Nc1nc2ccc(NC(C)=O)cc2s1,-8,1,-7,10,-7,12
C[C@@H]1CN([C@H](C)CO)C(=O)c2cc(C3=CCCCC3)cnc2O[C@@H]1CN(C)Cc1ccccc1C(=O)O,-6,1,/,/,/,/
Cc1nn(Cc2ccc(Cl)cc2)c(C)c1NC(=O)CSc1nc2c(c(C(F)(F)F)n1)CCc1ccccc1-2,-9,-6,60*,21,-9,22
COc1ccc2c3c(ccc2c1)C(=O)/C(=C/O)CC3,-7,1,/,107*,-10,/
CC(=O)N1CCN(c2ccc(S(=O)(=O)N3CCCCC3)cc2[N+](=O)[O-])CC1,-10,2,/,-17,-13,/
CCOC(=O)c1n[nH]c2ccccc12,-4,-1,-10,/,-11,-5
CCOC(=O)C(=Cc1cc(=O)c(OC)co1)C(=O)OCC,-2,-16,11,-8,-6,94*
Cc1nc(N/C(N)=N/S(=O)(=O)c2ccccc2)nc2ccccc12,-6,2,/,16,-9,/
COc1ccc(C2CC(=O)C(c3ccc(Cl)cc3)=CN2Cc2ccccc2)cc1 (stereo not given),-4,/,/,/,/,/
Cc1cccc2c1Sc1ccc(Cl)cc1CC2N1CCNCC1 (stereo not given),/,/,63*,/,/,-5
C=CCN(CC=C)C(=S)NC(=O)c1ccc(-c2ccccc2)cc1,/,15,55*,-80,-4,15
C#CCOCCOCCOCCNc1nc(N2CCN(C(=O)CCCCCCCCCCNC(=O)Cn3cc(C[C@@H](C)O)nn3)CC2)nc(N2CCN(C(=O)CCCCCCCCCCNC(=O)[C@H](CCCCN)n3cc(CCCC(=O)O)nn3)CC2)n1,-12,3,/,-8,-24,/
Cc1ccc(N/C=C2/Sc3ccccc3NC2=O)cc1,-7,-2,59*,-3,-15,38
COc1ccc(-c2nnc(-c3ccc(C)cc3)o2)cc1,-2,-4,-11,-27,-14,53*
Cc1cc(C)nc(SC2c3cccc4cccc(c34)C2NS(=O)(=O)c2ccccc2)n1 (stereo not given),-2,6,57*,-1,-11,39
CCOc1cc(N2CCOCC2)c(OCC)cc1NC(=O)CN1CCC(Cc2ccccc2)CC1,16,-1,62*,7,10,15
CCOC(=O)N1CCN(S(=O)(=O)c2ccc(C(=O)NNc3nc4c(C)cccc4s3)cc2)CC1,-7,0,44,-3,-4,-19
Cc1cccc(C(=O)Nc2ccc(C(=O)/C=C/c3cccnc3)cc2)c1,-19,-8,35,-58,-2,163*
CSC1=Nc2ccccc2N=C(N2CCCC2)C1,-12,/,/,/,/,/
CCCCCC(=O)NC1CCCCN(C)C1=O (stereo not given),-2,/,/,/,/,/
O=C(c1ccc(CS(=O)c2ccccc2Cl)o1)N1CCN(C2CCCCC2)CC1 (stereo not given),-14,-5,/,/,/,/
CCC(C)Nc1nc(-c2ccccn2)nc2ccccc12 (stereo not given),-4,-13,64*,-2,8,-8

# Bioassay records from PubChem.
